Measured values published in ChEMBL document CHEMBL4229333, “Effects of rigidity on the selectivity of protein kinase inhibitors” (Eur J Med Chem, 2018).

Experiments:
[1] = target: Protein kinase C zeta type (Homo sapiens) (UniProt Q05513); assay: Inhibition of PKC-zeta (unknown origin) at 1 uM by mobility shift microfluidics platform based assay relative to control
[2] = target: Phosphatidylinositol 4,5-bisphosphate 3-kinase catalytic subunit beta isoform (Homo sapiens) (UniProt P42338); assay: Inhibition of PI3K-beta (unknown origin) at 1 uM by mobility shift microfluidics platform based assay relative to control
[3] = target: Tyrosine-protein kinase JAK3 (Homo sapiens) (UniProt P52333); assay: Inhibition of JAK3 (unknown origin) at 1 uM by mobility shift microfluidics platform based assay relative to control
[4] = target: Ephrin type-A receptor 1 (Homo sapiens) (UniProt P21709); assay: Inhibition of EPH-A1 (unknown origin) at 1 uM by mobility shift microfluidics platform based assay relative to control
[5] = target: Serine/threonine-protein kinase Nek2 (Homo sapiens) (UniProt P51955); assay: Inhibition of NEK2 (unknown origin) at 1 uM by mobility shift microfluidics platform based assay relative to control
[6] = target: cAMP-dependent protein kinase catalytic subunit PRKX (Homo sapiens) (UniProt P51817); assay: Inhibition of PRKX (unknown origin) at 1 uM by mobility shift microfluidics platform based assay relative to control
[7] = target: Protein NDRG1 (Homo sapiens) (UniProt Q92597); assay: Inhibition of NDRG1 (unknown origin) at 1 uM by mobility shift microfluidics platform based assay relative to control
Chain of Protein NDRG1 (Homo sapiens) (Q92597 whole entry): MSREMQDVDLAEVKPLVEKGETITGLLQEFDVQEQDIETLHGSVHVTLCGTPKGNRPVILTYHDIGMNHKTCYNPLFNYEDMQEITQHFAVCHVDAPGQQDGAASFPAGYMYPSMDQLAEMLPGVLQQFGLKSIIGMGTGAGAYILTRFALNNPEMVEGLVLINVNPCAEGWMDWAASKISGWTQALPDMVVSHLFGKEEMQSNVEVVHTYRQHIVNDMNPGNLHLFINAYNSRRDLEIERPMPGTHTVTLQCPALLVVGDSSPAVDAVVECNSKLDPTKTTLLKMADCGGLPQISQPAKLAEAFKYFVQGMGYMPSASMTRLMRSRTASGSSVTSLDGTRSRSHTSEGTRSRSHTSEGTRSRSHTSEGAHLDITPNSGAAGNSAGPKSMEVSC

[8] = target: Vascular endothelial growth factor receptor 1 (Homo sapiens) (UniProt P17948); assay: Inhibition of FLT1 (unknown origin) at 1 uM by mobility shift microfluidics platform based assay relative to control
[9] = target: Serine/threonine-protein kinase 4 (Homo sapiens) (UniProt Q13043); assay: Inhibition of MST1 (unknown origin) at 1 uM by mobility shift microfluidics platform based assay relative to control
[10] = target: Serine/threonine-protein kinase Nek1 (Homo sapiens) (UniProt Q96PY6); assay: Inhibition of NEK1 (unknown origin) at 1 uM by mobility shift microfluidics platform based assay relative to control
[11] = Apparent permeability from basolateral to apical side in human Caco2 cells in absence of P-gp inhibitor by LC-MS/MS analysis; assay type: ADME, cell-based; details: Caco-2
In short: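 Caco-2 monolayer permeability, measured apical-to-basolateral and basolateral-to-apical. Compound concentrations were quantified by LC-MS/MS, and apparent permeability coefficients (Papp, cm/s) were calculated from them.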

[12] = target: Glycogen synthase kinase-3 beta (Homo sapiens) (UniProt P49841); assay: Inhibition of GSK-3-beta (unknown origin) at 1 uM by mobility shift microfluidics platform based assay relative to control
[13] = target: Serine/threonine-protein kinase MARK2 (Homo sapiens) (UniProt Q7KZI7); assay: Inhibition of PAR-1B-alpha (unknown origin) at 1 uM by mobility shift microfluidics platform based assay relative to control
[14] = target: Receptor-type tyrosine-protein kinase FLT3 (Homo sapiens) (UniProt P36888); assay: Inhibition of FLT3 (unknown origin) at 1 uM by mobility shift microfluidics platform based assay relative to control
Chain of Receptor-type tyrosine-protein kinase FLT3 (Homo sapiens) (P36888 whole entry): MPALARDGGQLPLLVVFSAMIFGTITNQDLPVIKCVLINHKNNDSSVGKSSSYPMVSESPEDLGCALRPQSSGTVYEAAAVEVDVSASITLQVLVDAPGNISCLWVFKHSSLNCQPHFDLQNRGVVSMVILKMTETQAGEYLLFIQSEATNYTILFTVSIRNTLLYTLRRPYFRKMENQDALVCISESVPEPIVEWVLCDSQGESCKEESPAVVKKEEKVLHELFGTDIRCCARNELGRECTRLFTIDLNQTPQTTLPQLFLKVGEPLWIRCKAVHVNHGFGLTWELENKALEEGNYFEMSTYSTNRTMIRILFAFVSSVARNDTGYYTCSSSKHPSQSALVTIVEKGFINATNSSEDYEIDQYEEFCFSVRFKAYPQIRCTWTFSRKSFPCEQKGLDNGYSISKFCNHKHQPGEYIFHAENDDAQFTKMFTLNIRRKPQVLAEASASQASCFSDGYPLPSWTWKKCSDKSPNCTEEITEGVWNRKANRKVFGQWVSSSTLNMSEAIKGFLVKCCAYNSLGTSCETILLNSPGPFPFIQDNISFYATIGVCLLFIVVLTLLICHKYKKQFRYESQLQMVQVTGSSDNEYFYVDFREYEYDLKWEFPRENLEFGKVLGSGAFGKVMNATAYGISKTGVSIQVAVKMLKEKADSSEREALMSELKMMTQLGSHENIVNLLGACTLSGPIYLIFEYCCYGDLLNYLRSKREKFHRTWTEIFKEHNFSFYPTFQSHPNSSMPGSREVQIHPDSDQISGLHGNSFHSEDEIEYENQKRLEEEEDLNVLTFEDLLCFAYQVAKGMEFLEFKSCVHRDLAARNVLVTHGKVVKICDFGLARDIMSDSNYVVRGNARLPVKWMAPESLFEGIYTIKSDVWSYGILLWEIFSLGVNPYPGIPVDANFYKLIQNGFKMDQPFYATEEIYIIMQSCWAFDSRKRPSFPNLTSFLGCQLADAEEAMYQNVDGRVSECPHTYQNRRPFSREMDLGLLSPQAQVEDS

[15] = target: Serine/threonine-protein kinase Nek6 (Homo sapiens) (UniProt Q9HC98); assay: Inhibition of NEK6 (unknown origin) at 1 uM by mobility shift microfluidics platform based assay relative to control
[16] = target: Ribosomal protein S6 kinase beta-2 (Homo sapiens) (UniProt Q9UBS0); assay: Inhibition of P70S6K2 (unknown origin) at 1 uM by mobility shift microfluidics platform based assay relative to control
[17] = target: Homeodomain-interacting protein kinase 1 (Homo sapiens) (UniProt Q86Z02); assay: Inhibition of HIPK1 (unknown origin) at 1 uM by mobility shift microfluidics platform based assay relative to control
[18] = target: Rhodopsin kinase GRK7 (Homo sapiens) (UniProt Q8WTQ7); assay: Inhibition of GRK7 (unknown origin) at 1 uM by mobility shift microfluidics platform based assay relative to control
[19] = target: SRSF protein kinase 1 (Homo sapiens) (UniProt Q96SB4); assay: Inhibition of SRPK1 (unknown origin) at 1 uM by mobility shift microfluidics platform based assay relative to control
Chain of SRSF protein kinase 1 (Homo sapiens) (Q96SB4 whole entry): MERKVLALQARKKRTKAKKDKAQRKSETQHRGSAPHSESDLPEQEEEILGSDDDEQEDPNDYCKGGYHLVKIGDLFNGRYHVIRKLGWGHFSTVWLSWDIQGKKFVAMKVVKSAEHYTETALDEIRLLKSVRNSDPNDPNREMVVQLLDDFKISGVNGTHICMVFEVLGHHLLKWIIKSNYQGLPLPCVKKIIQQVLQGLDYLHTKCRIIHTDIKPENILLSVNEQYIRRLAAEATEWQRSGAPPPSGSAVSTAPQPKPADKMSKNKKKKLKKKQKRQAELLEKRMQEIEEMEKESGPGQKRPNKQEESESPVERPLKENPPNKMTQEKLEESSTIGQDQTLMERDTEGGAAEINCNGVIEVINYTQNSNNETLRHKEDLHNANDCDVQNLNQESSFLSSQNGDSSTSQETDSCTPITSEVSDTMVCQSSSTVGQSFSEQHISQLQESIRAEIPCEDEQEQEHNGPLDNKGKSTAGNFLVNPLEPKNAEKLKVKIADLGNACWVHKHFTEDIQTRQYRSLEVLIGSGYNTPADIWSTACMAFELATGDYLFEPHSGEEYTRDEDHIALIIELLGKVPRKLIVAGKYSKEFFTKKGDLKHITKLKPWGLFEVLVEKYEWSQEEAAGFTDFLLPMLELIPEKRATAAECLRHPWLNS

[20] = target: Tyrosine-protein kinase receptor TYRO3 (Homo sapiens) (UniProt Q06418); assay: Inhibition of TYRO3 (unknown origin) at 1 uM by mobility shift microfluidics platform based assay relative to control
[21] = target: Ephrin type-B receptor 1 (Homo sapiens) (UniProt P54762); assay: Inhibition of EPH-B1 (unknown origin) at 1 uM by mobility shift microfluidics platform based assay relative to control
Chain of Ephrin type-B receptor 1 (Homo sapiens) (P54762 whole entry): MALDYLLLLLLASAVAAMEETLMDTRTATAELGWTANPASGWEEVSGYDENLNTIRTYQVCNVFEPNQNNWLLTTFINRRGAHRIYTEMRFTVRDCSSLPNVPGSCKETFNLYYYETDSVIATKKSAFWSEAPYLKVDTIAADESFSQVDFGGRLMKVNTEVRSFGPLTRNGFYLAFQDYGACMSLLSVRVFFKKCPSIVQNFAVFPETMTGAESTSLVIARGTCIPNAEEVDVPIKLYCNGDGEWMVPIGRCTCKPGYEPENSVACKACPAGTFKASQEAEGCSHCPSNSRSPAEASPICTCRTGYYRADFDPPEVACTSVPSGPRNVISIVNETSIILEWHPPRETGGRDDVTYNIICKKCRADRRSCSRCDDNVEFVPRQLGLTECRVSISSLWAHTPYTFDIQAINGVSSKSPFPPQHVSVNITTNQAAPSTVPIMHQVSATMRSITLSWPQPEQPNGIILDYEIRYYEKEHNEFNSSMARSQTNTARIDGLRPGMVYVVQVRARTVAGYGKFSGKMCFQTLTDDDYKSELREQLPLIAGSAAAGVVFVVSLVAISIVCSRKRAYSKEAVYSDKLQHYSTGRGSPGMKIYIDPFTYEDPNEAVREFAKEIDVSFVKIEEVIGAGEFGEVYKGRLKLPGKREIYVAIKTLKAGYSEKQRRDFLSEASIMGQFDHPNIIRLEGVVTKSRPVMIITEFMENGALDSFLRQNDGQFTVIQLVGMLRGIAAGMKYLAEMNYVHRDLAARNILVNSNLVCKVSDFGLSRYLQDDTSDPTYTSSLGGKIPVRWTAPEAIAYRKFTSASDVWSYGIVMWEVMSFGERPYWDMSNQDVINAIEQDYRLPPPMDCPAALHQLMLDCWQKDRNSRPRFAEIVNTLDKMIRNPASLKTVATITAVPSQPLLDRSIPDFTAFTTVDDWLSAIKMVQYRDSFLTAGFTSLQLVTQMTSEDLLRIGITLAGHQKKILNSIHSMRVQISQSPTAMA

[22] = target: Sphingosine kinase 2 (Homo sapiens) (UniProt Q9NRA0); assay: Inhibition of SPHK2 (unknown origin) at 1 uM by mobility shift microfluidics platform based assay relative to control
[23] = target: Activated CDC42 kinase 1 (Homo sapiens) (UniProt Q07912); assay: Inhibition of TNK2 (unknown origin) at 1 uM by mobility shift microfluidics platform based assay relative to control
[24] = target: Calcium/calmodulin-dependent protein kinase type II subunit alpha (Homo sapiens) (UniProt Q9UQM7); assay: Inhibition of CAMK2A (unknown origin) at 1 uM by mobility shift microfluidics platform based assay relative to control
Chain of Calcium/calmodulin-dependent protein kinase type II subunit alpha (Homo sapiens) (Q9UQM7 whole entry): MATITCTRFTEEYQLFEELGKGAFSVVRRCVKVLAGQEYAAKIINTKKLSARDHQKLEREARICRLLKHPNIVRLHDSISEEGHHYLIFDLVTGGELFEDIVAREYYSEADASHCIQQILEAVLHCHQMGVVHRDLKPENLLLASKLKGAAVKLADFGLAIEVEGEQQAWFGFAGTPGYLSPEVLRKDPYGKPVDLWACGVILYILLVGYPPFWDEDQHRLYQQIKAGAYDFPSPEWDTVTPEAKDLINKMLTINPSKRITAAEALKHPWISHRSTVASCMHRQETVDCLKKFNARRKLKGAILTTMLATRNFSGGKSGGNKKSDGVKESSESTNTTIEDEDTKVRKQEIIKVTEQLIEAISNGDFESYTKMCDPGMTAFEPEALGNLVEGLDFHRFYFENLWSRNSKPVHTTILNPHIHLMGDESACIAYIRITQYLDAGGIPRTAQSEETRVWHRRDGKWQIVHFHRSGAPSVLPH

[25] = target: Macrophage-stimulating protein receptor (Homo sapiens) (UniProt Q04912); assay: Inhibition of RON (unknown origin) at 1 uM by mobility shift microfluidics platform based assay relative to control
[26] = target: Interleukin-1 receptor-associated kinase 1 (Homo sapiens) (UniProt P51617); assay: Inhibition of IRAK1 (unknown origin) at 1 uM by mobility shift microfluidics platform based assay relative to control
[27] = target: Receptor tyrosine-protein kinase erbB-2 (Homo sapiens) (UniProt P04626); assay: Inhibition of ERB-B2 (unknown origin) at 1 uM by mobility shift microfluidics platform based assay relative to control
[28] = target: Serine/threonine-protein kinase 16 (Homo sapiens) (UniProt O75716); assay: Inhibition of STK16 (unknown origin) at 1 uM by mobility shift microfluidics platform based assay relative to control
[29] = target: Inhibitor of nuclear factor kappa-B kinase subunit epsilon (Homo sapiens) (UniProt Q14164); assay: Inhibition of IKK-epsilon (unknown origin) at 1 uM by mobility shift microfluidics platform based assay relative to control
Chain of Inhibitor of nuclear factor kappa-B kinase subunit epsilon (Homo sapiens) (Q14164 whole entry): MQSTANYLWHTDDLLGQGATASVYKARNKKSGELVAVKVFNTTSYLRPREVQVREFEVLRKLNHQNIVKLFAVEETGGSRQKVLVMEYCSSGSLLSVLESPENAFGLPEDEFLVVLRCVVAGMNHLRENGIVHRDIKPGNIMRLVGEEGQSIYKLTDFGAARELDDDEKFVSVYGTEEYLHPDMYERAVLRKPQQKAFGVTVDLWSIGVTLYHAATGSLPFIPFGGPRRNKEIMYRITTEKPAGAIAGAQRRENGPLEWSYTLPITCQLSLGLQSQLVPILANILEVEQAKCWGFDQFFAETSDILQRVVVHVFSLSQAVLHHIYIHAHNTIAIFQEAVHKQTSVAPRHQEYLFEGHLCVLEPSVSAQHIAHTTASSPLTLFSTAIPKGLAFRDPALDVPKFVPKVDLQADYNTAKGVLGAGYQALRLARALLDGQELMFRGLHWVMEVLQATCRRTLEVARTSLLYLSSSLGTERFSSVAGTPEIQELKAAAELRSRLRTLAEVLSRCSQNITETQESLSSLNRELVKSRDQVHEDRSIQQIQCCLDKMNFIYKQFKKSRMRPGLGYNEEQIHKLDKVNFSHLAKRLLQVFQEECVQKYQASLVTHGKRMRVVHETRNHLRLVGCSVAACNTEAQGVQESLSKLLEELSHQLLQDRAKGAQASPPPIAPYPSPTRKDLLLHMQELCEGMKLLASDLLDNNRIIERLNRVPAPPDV

[30] = target: Non-receptor tyrosine-protein kinase TYK2 (Homo sapiens) (UniProt P29597); assay: Inhibition of TYK2 (unknown origin) at 1 uM by mobility shift microfluidics platform based assay relative to control
[31] = target: G protein-coupled receptor kinase 6 (Homo sapiens) (UniProt P43250); assay: Inhibition of GRK6 (unknown origin) at 1 uM by mobility shift microfluidics platform based assay relative to control
[32] = target: cAMP-dependent protein kinase catalytic subunit beta (Homo sapiens) (UniProt P22694); assay: Inhibition of PKACB (unknown origin) at 1 uM by mobility shift microfluidics platform based assay relative to control
[33] = target: Fibroblast growth factor receptor 4 (Homo sapiens) (UniProt P22455); assay: Inhibition of FGFR4 (unknown origin) at 1 uM by mobility shift microfluidics platform based assay relative to control
Chain of Fibroblast growth factor receptor 4 (Homo sapiens) (P22455 22-802 limits assumed): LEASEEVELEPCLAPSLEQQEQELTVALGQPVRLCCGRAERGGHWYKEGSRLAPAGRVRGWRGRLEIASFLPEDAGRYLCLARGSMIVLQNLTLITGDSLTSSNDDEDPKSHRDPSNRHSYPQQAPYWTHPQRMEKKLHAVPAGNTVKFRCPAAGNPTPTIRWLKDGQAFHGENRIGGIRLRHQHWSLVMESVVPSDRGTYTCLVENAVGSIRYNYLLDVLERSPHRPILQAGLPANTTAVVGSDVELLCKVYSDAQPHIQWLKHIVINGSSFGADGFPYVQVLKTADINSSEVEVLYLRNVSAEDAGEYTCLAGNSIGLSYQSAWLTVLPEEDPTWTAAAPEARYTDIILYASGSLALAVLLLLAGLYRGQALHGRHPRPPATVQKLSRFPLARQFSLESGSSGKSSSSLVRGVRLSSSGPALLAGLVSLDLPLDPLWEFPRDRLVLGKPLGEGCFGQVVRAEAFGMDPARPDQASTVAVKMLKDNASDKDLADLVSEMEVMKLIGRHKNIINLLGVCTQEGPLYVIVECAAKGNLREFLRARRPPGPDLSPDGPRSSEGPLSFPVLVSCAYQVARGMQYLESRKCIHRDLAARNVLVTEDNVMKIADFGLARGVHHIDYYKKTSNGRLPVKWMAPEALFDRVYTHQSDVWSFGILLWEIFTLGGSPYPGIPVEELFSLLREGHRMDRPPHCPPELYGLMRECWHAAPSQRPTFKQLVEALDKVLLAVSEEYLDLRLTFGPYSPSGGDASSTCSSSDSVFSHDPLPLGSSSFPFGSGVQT

Row | Structure (SMILES) | inhibition [1] [%] | inhibition [2] [%] | inhibition [3] [%] | inhibition [4] [%] | inhibition [5] [%] | inhibition [6] [%] | inhibition [7] [%] | inhibition [8] [%] | inhibition [9] [%] | inhibition [10] [%] | Papp B→A [11] [×10⁻⁶ cm/s] | inhibition [12] [%] | inhibition [13] [%] | inhibition [14] [%] | inhibition [15] [%] | inhibition [16] [%] | inhibition [17] [%] | inhibition [18] [%] | inhibition [19] [%] | inhibition [20] [%] | also measured
1 | CC(C)n1nc(C#Cc2cccc(NC(=O)c3cccc(C(F)(F)F)c3)c2)c2c(N)ncnc21 | 2 | 1 | 30 | 97 | -1 | 2 | -3 | 99 | 10 | -1 | 1 | 19 | 0 | 29 | 0 | 5 | -3 | 1 | 1 | 67 | inhibition [21]: 97%; inhibition [22]: 0%; inhibition [23]: 13%; inhibition [24]: 3%; inhibition [25]: 2%; inhibition [26]: 28%; inhibition [27]: 58%; inhibition [28]: 8%; inhibition [29]: 17%; inhibition [30]: 31%; inhibition [31]: -9%; inhibition [32]: 2%; inhibition [33]: 89%
2 | CC(C)n1nc(C#Cc2cccc3cc(-c4cccc(C(F)(F)F)c4)ncc23)c2c(N)ncnc21 | 4 | -5 | 10 | 46 | 0 | -4 | 6 | 89 | 4 | -5 | 2.6 | 3 | 0 | 7 | -5 | 3 | -2 | 5 | 2 | 2 | inhibition [21]: 84%; inhibition [22]: 20%; inhibition [23]: 3%; inhibition [24]: 6%; inhibition [25]: 1%; inhibition [26]: -3%; inhibition [27]: 0%; inhibition [28]: 2%; inhibition [29]: 8%; inhibition [30]: 2%; inhibition [31]: 3%; inhibition [32]: 3%; inhibition [33]: 62%
